Series [1] concerns dengue virus type 2. The experiment in a line: Antiviral activity against Dengue virus type 2 New Guinea C infected in African green monkey Vero cells assessed as reduction in viral titer at 10 uM after 2 days by Giemsa staining assay relative to control. Type of series: functional. Details: scale not given: the % may be the effect or the level left. The essentials:
(§1)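 Vero cells, 4 × 10^5/well, infected with DENV-2 New Guinea C at MOI 0.2 for 2 h at 37°C, washed, then compound added (10 μM; MPA 1.0 μM). Supernatant taken after 2 days, clarified, 10-fold dilutions plaqued on Vero under methylcellulose for 5 days, fixed, Giemsa-stained; titer as PFU/mL, percent reduction; 10 μM from two experiments, 1.0 μM from one.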

Series [2] concerns West Nile virus. The experiment in a line: Antiviral activity against West Nile virus infected in BHK-WII RepRen1B cells assessed as inhibition of viral replication after 3 days by luciferase reporter gene assay. Type of series: functional, organism-based. Particulars: 72 h. (In general: In a reporter assay the amount or activity of a reporter protein is the signal.)
Series [3] relates to dengue virus type 3. Briefly: Displacement of [3H]-SAM from biotinylated Dengue virus 3 methyltransferase expressed in Escherichia coli at 20 uM preincubated for 20 mins followed by [3H]-SAM addition measured after 15 mins by scintillation counting analysis. The essentials: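 Biotinylated refolded E. coli-expressed DENV3 MTase (580 nM) with SPA beads (1.5 mg/mL) and 20 μM competitor (compound, SAM or sinefungin) in Tris pH 7.5 buffer with NaCl, KCl, MgCl2, MnCl2, CHAPS, 20 min at 23°C; 3H-SAM (425 nM) added, 15 min at 23°C, centrifuged, scintillation proximity counting.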
On the technique in general: Displacement assays read how much labelled ligand stays bound in the presence of the test substance.

The nature of series [4]: Cytotoxicity against BHK cells infected with West Nile virus replicon assessed as cell viability after 3 days by CellTiter 96 aqueous one solution cell proliferation assay. Particulars: hamster, 72 h. Type of series: cell-based, Mesocricetus auratus. The essentials: (§2)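 WNV replicon BHK cells, about 3 × 10^3/well, plated without antibiotic selection; next day compound in DMSO (10 μM final for screening, or eight serial dilutions), 3 days at 37°C, 5% CO2. Tetrazolium reagent, absorbance 450 nm, triplicate means versus DMSO wells; CC50 = 50% reduction in proliferation; CC50s mean ± SD of two experiments, top dose 200 μM.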
Background: Replicon systems follow genome replication, usually without infectious particles.

The test system of series [5] is Dengue virus. The experiment in a line: Antiviral activity against Dengue virus infected in BHK pD2-hRucPac-2ATG cells assessed as inhibition of viral replication after 3 days by luciferase reporter gene assay. Type of series: functional, organism-based. To be noted: 72 h. The essentials:
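BHK DENV subgenomic replicon line carrying Renilla luciferase, kept on 3 μg/mL puromycin; 1.5 × 10^3 cells/well plated without selection, compounds in DMSO added next day to triplicate wells, at 10 μM final for screening or eight serial dilutions. Live-cell Renilla substrate after 3 days, luminescence versus DMSO wells; EC50 = 50% luciferase reduction; MPA 1 μM control.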

The nature of series [6]: Cytotoxicity against BHK cells infected with Dengue virus replicon assessed as cell viability after 3 days by CellTiter 96 aqueous one solution cell proliferation assay. The series is classed as cell-based, Mesocricetus auratus. To be noted: hamster, 72 h. The essentials:
(§3)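 DENV replicon BHK cells, 1.5 × 10^3/well, plated without antibiotic selection; next day compound in DMSO (10 μM final for screening, or eight serial dilutions), 3 days at 37°C, 5% CO2. Tetrazolium (MTS-type) reagent, absorbance 450 nm, triplicate means versus DMSO wells; CC50 = 50% reduction in proliferation; CC50s mean ± SD of two experiments, top dose 200 μM.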

The subject of series [7] is Hepatitis C virus. The experiment in a line: Antiviral activity against HCV. To be noted: Hepacivirus hominis. Type of series: functional, organism-based.
The subject of series [8] is West Nile virus. The experiment in a line: Antiviral activity against West Nile virus infected in BHK-WII RepRen1B cells assessed as inhibition of viral replication at 10 uM after 3 days by luciferase reporter gene assay relative to control. Type of series: functional. To be noted: 72 h. The essentials:
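Compound (DMSO, 10 μM final) added next day in triplicate; lycorine 1 μM served as control inhibitor. Three days on, live-cell Renilla substrate (1:1000 in phenol-red-free DME, 10% FBS) replaced medium. Luminescence measured; triplicate means compared with DMSO-alone wells.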

Series [9] is described as follows: Cytotoxicity against BHK cells infected with West Nile virus replicon assessed as cell viability at 10 uM after 3 days by CellTiter 96 aqueous one solution cell proliferation assay relative to control. To be noted: hamster, bhk, 72 h, 10 µM. The series is classed as cell-based, Mesocricetus auratus. The essentials: as §2
Series [10] has as its system Dengue virus. The experiment in a line: Antiviral activity against Dengue virus infected in BHK pD2-hRucPac-2ATG cells assessed as inhibition of viral replication at 10 uM after 3 days by luciferase reporter gene assay relative to control. The series is classed as functional. Particulars: 72 h. The essentials:
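Renilla luciferase-bearing DENV subgenomic replicon BHK cells, kept on 3 μg/mL puromycin, seeded at 1.5 × 10^3/well without selection. Next day, 10 μM final compound in DMSO added to triplicate wells; MPA 1 μM as control inhibitor. After 3 days, medium swapped for live-cell Renilla substrate (1:1000, phenol-red-free DME, 10% FBS). Luminescence read; triplicate mean compared with DMSO-only wells.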

Series [11] deals with unidentified influenza virus. Briefly: Antiviral activity against Influenzae virus. Type of series: functional, organism-based.
The target in series [12] is Human immunodeficiency virus type 1 reverse transcriptase (Human immunodeficiency virus 1) (UniProt Q72547). The experiment in a line: Inhibition of HIV1 reverse transcriptase.
Series [13] relates to Human immunodeficiency virus 1. The experiment in a line: Antiviral activity against HIV1. Type of series: functional, organism-based.
Series [14] deals with Human betaherpesvirus 5. Briefly: Antiviral activity against Human cytomegalovirus. Type of series: functional, organism-based.
Series [15] is described as follows: Cytotoxicity against BHK cells infected with Dengue virus replicon assessed as cell viability at 10 uM after 3 days by CellTiter 96 aqueous one solution cell proliferation assay relative to control. Particulars: hamster, bhk, 72 h, 10 µM. Type of series: cell-based, Mesocricetus auratus. The essentials: as §3
The test system of series [16] is dengue virus type 2. Briefly: Antiviral activity against Dengue virus type 2 New Guinea C infected in African green monkey Vero cells assessed as reduction in viral titer at 1 uM after 2 days by Giemsa staining assay relative to control. Type of series: functional. Details: scale not given: the % may be the effect or the level left. The essentials:
as §1

The source made the active and inactive calls. No cut-off for these calls is given here.

Results on four compounds are retold here after ChEMBL document CHEMBL3576816, “5'-Silylated 3'-1,2,3-triazolyl Thymidine Analogues as Inhibitors of West Nile Virus and Dengue Virus” (J Med Chem, 2015).

One may read the EC50 as the concentration giving half of the maximal effect. Usually inhibition stands for the drop in the measured response relative to a control, in per cent. Usually CC50 stands for the concentration giving 50% cytotoxicity.

With `Cc1cn([C@H]2C[C@H](NC(=O)CCCCc3ccc(F)cc3)[C@@H](CO[Si](C)(C)C(C)(C)C)O2)c(=O)[nH]c1=O`, the Activity in series [1] was determined as 67%. The EC50 is 15 µM in series [2] and 9.6 µM in series [5]. In series [3], the inhibition entry was “Active”. Also, the figures for the CC50 in series [4] and in series [6] were 23 µM and 22 µM, respectively.

For the compound `COc1ccc2cc(-c3cn([C@H]4C[C@H](n5cc(C)c(=O)[nH]c5=O)O[C@@H]4CO[Si](C)(C)C(C)(C)C)nn3)ccc2c1`, the outcome in series [7], in series [11], in series [13] and in series [14] was inactive. Also, the Activity in series [1] was 98%; in series [9] it was 100%; in series [15], 96%. In addition, the inhibition at 10 µM is 92% in [8] and 57% in series [10]. The EC50 in series [2] was determined as 7.4 µM; in series [5], 8.4 µM. Moreover, in [3], the inhibition entry is “Active”. The CC50 was more than 200 µM in [4] and 21 µM in series [6]. Also, the inhibition result in series [12] is “inactive”.

For `COc1ccc2cc(-c3cnnn3[C@H]3C[C@H](n4cc(C)c(=O)[nH]c4=O)O[C@@H]3CO[Si](C)(C)C(C)(C)C)ccc2c1`, the result in series [7], in [11], in [13] and in [14] was inactive. For the same compound, the inhibition at 10 µM in series [8] worked out at 97%; in series [10], 85%. Further, the Activity in [9] turned out to be 100%; in series [15] it was 86%. The EC50 in series [2] was determined as 2.9 µM; in series [5], 7.3 µM. In [3], the inhibition entry is “Active”. The CC50 amounted to 13 µM in series [4] and 7.9 µM in series [6]. The inhibition result in [12] is “inactive”.

For `COc1c(C)c2c(c(O)c1C/C=C(\C)CCC(=O)O)C(=O)OC2` [MYCOPHENOLIC ACID], the Activity in [16] stood at 68%.
